From ChEMBL document CHEMBL5576140, “Computational Design of Pore-Forming Peptides with Potent Antimicrobial and Anticancer Activities” (J Med Chem, 2024)
Calls of active or inactive are those of the source. The calls are words filed in the database; no cut-off is given here.

Key:
[1] = Toxicity in neutropenic CD-1 mouse deep thigh infection model infected with Acinetobacter baumannii ATCC 19606 assessed as body weight change at 0.16 mg/kg, ip measured after 4 days; assay type: organism-based; conditions: in vivo, 96 h, time 4 day
How it was run: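 Neutropenic mice infected intramuscularly in the right thigh with 10⁶ cells per mL of A. baumannii ATCC 19606. […] Body weight monitored for toxicity. Euthanasia 4 days post-infection (day 8). n = 6 per group, from three inocula.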

Staphylococcus aureus [2] = assay: Antimicrobial activity against Staphylococcus aureus NE163 harboring single transposon insertion mutation in aureolysin at 30 uM incubated for 18 hrs relative to control; assay type: functional
How it was run: (§1)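 CA-MRSA USA300 LAC derivative JE2 and single transposon insertion mutants derived from JE2, each lacking an extracellular protease gene, were exposed to peptides up to 30 μM. The read-out was percent growth inhibition. Peptides were dissolved in PBS, and tests were run in triplicate.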

Staphylococcus aureus [3] = assay: Antimicrobial activity against Staphylococcus aureus NE1506 harboring single transposon insertion mutation in V8 protease at 30 uM incubated for 18 hrs relative to control; assay type: functional; how it was run: as §1
Staphylococcus aureus [4] = assay: Antimicrobial activity against Staphylococcus aureus NE934 harboring single transposon insertion mutation in staphopain B at 30 uM incubated for 18 hrs relative to control; assay type: functional; how it was run: as §1
[5] = Stability in human serum assessed as half life at 10 mg/ml by UPLC-MS analysis; assay type: ADME, cell-free
How it was run: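 Peptides dissolved in PBS and incubated in 25% human serum. Intact peptide remaining followed over time to at least 6 h; half-life taken as time to 50% stability.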

Mus musculus = assay: Induction of wound healing activity in immunosuppressed Balb/c mouse excisional dorsal wound infection model infected with Acinetobacter baumannii NCTC 13301 assessed as reduction in wound expansion at about 10 mg/kg treated for 7 days once daily; assay type: functional, organism-based; conditions: time 7.0 day
[6] = Toxicity in immunosuppressed Balb/c mouse excisional dorsal wound infection model infected with Acinetobacter baumannii NCTC 13301 assessed as decrease in animal survival at about 10 mg/kg treated for 7 days once daily measured after 45 days; assay type: organism-based; conditions: in vivo, 1080 h, time 45 day
Enterococcus faecium = assay: Depolarization of cytoplasmic membrane in Enterococcus faecium ATCC 700221 at MIC measured for 45 mins by DiSC3-(5) dye based assay; assay type: functional, organism-based
How it was run: (§2)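 Bacteria loaded with membrane-potential dye DiSC3-(5), then treated with peptide at its MIC for the respective strain; depolarization read as rise in dye fluorescence; polymyxin B and levofloxacin as reference antibiotics.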

Pseudomonas aeruginosa [7] = assay: Depolarization of cytoplasmic membrane in Pseudomonas aeruginosa PAO1 at MIC measured for 45 mins by DiSC3-(5) dye based assay; assay type: functional, organism-based; how it was run: as §2
Escherichia coli = assay: Depolarization of cytoplasmic membrane in Escherichia coli ATCC 11775 at MIC measured for 45 mins by DiSC3-(5) dye based assay; assay type: functional, organism-based; how it was run: as §2
Klebsiella pneumoniae = assay: Induction of outer membrane permeabilization in Klebsiella pneumoniae ATCC 13883 measured for 20 mins by NPN uptake assay; assay type: functional, organism-based
How it was run: (§3)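 Outer-membrane permeabilization of Gram-negative bacteria read as rise in fluorescence of the lipophilic dye NPN, which enters only when outer-membrane integrity is compromised. Peptides applied at their MIC against the respective strain; polymyxin B and levofloxacin as reference antibiotics. Triplicates.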

Acinetobacter baumannii = assay: Induction of outer membrane permeabilization in Acinetobacter baumannii ATCC 19606 measured for 20 mins by NPN uptake assay; assay type: functional, organism-based
Pseudomonas aeruginosa [8] = assay: Induction of outer membrane permeabilization in Pseudomonas aeruginosa PAO1 measured for 20 mins by NPN uptake assay; assay type: functional, organism-based; how it was run: as §3
A498 = assay: Anti-cancer activity against human A498 cells incubated for 72 hrs by Cell Titer Glo assay; assay type: functional, cell-based; conditions: A498, 72 h
A549 = assay: Anti-cancer activity against human A549 cells incubated for 72 hrs by Cell Titer Glo assay; assay type: functional, cell-based; conditions: A549, 72 h
DU-145 = assay: Anti-cancer activity against human DU-145 cells incubated for 72 hrs by Cell Titer Glo assay; assay type: functional, cell-based; conditions: DU-145, 72 h
MDA-MB-231 = assay: Anti-cancer activity against human MDA-MB-231 cells incubated for 72 hrs by Cell Titer Glo assay; assay type: functional, cell-based; conditions: MDA-MB-231, 72 h
OVCAR-3 = assay: Anti-cancer activity against human OVCAR-3 cells incubated for 72 hrs by Cell Titer Glo assay; assay type: functional, cell-based; conditions: OVCAR-3, 72 h
PC-3 = assay: Anti-cancer activity against human PC-3 cells incubated for 72 hrs by Cell Titer Glo assay; assay type: functional, cell-based; conditions: PC-3, 72 h
T47D = assay: Anti-cancer activity against human T47D cells incubated for 72 hrs by Cell Titer Glo assay; assay type: functional, cell-based
U-251 = assay: Anti-cancer activity against human U-251MG cells incubated for 72 hrs by Cell Titer Glo assay; assay type: functional, cell-based; conditions: U-251, 72 h
[9] = Anti-cancer activity against human MEC-1 cells incubated for 24 hrs by WST assay; assay type: functional, cell-based; conditions: MEC1, 24 h
SUD4 = assay: Anti-cancer activity against human SU-DHL-4 cells incubated for 24 hrs by WST assay; assay type: functional, cell-based; conditions: SU-DHL-4, 24 h
K562 [10] = assay: Anti-cancer activity against human K562 cells at 10 uM incubated for 30 mins; assay type: functional, cell-based
HL-60 = assay: pH-dependent anticancer activity against human HL-60 cells in RPMI medium at 10 uM incubated for 1 hr; assay type: functional, cell-based
How it was run: (§4)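 Cells cultured in RPMI, DMEM or PBS, each adjusted to pH 8, 7 or 6, plus one unadjusted (~7.6). Peptide at 10 μM for only 1 h, to limit pH drift from CO₂-bicarbonate buffering. Cell viability read. Controls were melittin, ampicillin and PBS. Two independent repetitions; effects analysed by ANOVA.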

K562 [11] = assay: pH-dependent anticancer activity against human K562 cells in DMEM medium at 10 uM incubated for 1 hr; assay type: functional, cell-based; how it was run: as §4
K562 [12] = assay: pH-dependent anticancer activity against human K562 cells in PBS medium at 10 uM incubated for 1 hr; assay type: functional, cell-based; how it was run: as §4
HCT-116 [13] = assay: pH-dependent anticancer activity against human HCT-116 cells in DMEM medium at 10 uM incubated for 1 hr; assay type: functional, cell-based; how it was run: as §4
HCT-116 [14] = assay: pH-dependent anticancer activity against human HCT-116 cells in PBS medium at 10 uM incubated for 1 hr; assay type: functional, cell-based; how it was run: as §4
MCF7 [15] = assay: pH-dependent anticancer activity against human MCF7 cells in RPMI medium at 10 uM incubated for 1 hr; assay type: functional, cell-based; how it was run: as §4
MCF7 [16] = assay: Induction of apoptosis in human MCF7 cells in DMEM medium at pH 6 assessed as increase in cleaved capase-3 level at 5 uM; assay type: functional, cell-based
How it was run: (§5)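 MCF-7 cells treated with peptides at pH 6; apoptosis detected by immunoblotting for cleaved PARP and cleaved caspase-3.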

MCF7 [17] = assay: Induction of apoptosis in human MCF7 cells in DMEM medium at pH 6 assessed as increase in cleaved PARP level at 5 uM; assay type: functional, cell-based; how it was run: as §5
B cell = assay: Cytotoxicity against human B-lymphocytes assessed as deleterious effect upto 50 uM by flow cytometry; assay type: toxicity, cell-based
How it was run: (§6)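 Whole blood from a healthy donor treated with peptides up to 50 μM; effect on B and T lymphocytes, granulocytes and monocytes assessed.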

T-cell line = assay: Cytotoxicity against human T-lymphocytes assessed as deleterious effect upto 50 uM by flow cytometry; assay type: toxicity, cell-based; how it was run: as §6
Monocyte = assay: Cytotoxicity against human monocytes assessed as deleterious effect upto 50 uM by flow cytometry; assay type: toxicity, cell-based; how it was run: as §6

H-KKKKLKKILKKLFQFINQLDNQLQDIKQNK-NH2
Activity [1]: Non-Toxic
inhibition at 30 µM (Staphylococcus aureus [2]): < 45%
inhibition at 30 µM (Staphylococcus aureus [3]): < 45%
inhibition at 30 µM (Staphylococcus aureus [4]): < 45%
half-life at 10 mg/ml [5]: > 360 min
Activity (Mus musculus): Active
Activity [6]: Toxic
Activity (Enterococcus faecium): Active
Activity (Pseudomonas aeruginosa [7]): Active
Activity (Escherichia coli): Active
Activity (Klebsiella pneumoniae): Active
Activity (Acinetobacter baumannii): inactive
Activity (Pseudomonas aeruginosa [8]): Active
IC50 (A498): 1000 nM
IC50 (A549): 1000 nM
IC50 (DU-145): 1000 nM
IC50 (MDA-MB-231): 1000 nM
IC50 (OVCAR-3): 1000 nM
IC50 (PC-3): 1000 nM
IC50 (T47D): 1000 nM
IC50 (U-251): 1000 nM
IC50 [9]: ≤ 10 µM
IC50 (SUD4): ≤ 10 µM
Activity (K562 [10]): Active
Activity (HL-60): Active
Activity (K562 [11]): Active
Activity (K562 [12]): Active
Activity (HCT-116 [13]): Active
Activity (HCT-116 [14]): Active
Activity (MCF7 [15]): Active
Activity (MCF7 [16]): Active
Activity (MCF7 [17]): Active
Activity (B cell): Non-Toxic
Activity (T-cell line): Non-Toxic
Activity (Monocyte): Non-Toxic
